# Measurements reported in ChEMBL document CHEMBL3232870, “Discovery of 3-(4-methanesulfonylphenoxy)-N-[1-(2-methoxy-ethoxymethyl)-1H-pyrazol-3-yl]-5-(3-methylpyridin-2-yl)-benzamide as a novel glucokinase activator (GKA) for the treatment of type 2 diabetes mellitus” (Bioorg Med Chem, 2014).
# Legend:
# [1] = AUC (0 to t) in male Sprague-Dawley rat at 500 mg/kg, po measured on day 1; type: ADME, organism-based; design: dose 500 mg/kg, route oral; settings: plasma
# Procedure, shortened: (§1)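 Sprague–Dawley rats, 5 weeks old at arrival, both sexes. Given the compound by oral gavage once daily for 14 days at 0, 250, 500 or 1000 mg/kg/day, with 0.5% methylcellulose as vehicle. Toxicokinetic parameters were determined on Day 1 and Day 14.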
# [2] = Elimination half life in ICR mouse at 3 mg/kg, iv and 10 mg/kg, po; type: ADME, organism-based; settings: in vivo, read-out: beta t1/2 (converted)
# Procedure, shortened: (§2)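 Male ICR mice and 7-week-old SD rats received a 3 mg/kg intravenous bolus or a 10 mg/kg oral gavage dose. Plasma was deproteinized with acetonitrile (2 volumes) and compound measured by HPLC. Parameters came from noncompartmental analysis.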
# Mus musculus [3] = experiment: Antidiabetic activity in glucose-treated C57BL/J6 db/db mouse assessed as reduction of glucose AUC at 50 mg/kg, po preincubated for 30 mins followed by glucose challenge measured after 30 to 180 mins by oral glucose tolerance test relative to control; type: functional; design: scale not given: the % may be the effect or the level left; settings: in the assay text read “C57BL/J6 mouse” for “C57BL/J6 db/db mouse”
# Procedure, shortened: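 Oral glucose tolerance test. Mice: eight-week-old male C57BL/6 or ten-week-old male C57BLKS/J db/db, fasted overnight with water. Compound or 0.5% methylcellulose vehicle given orally, then an oral 2 g/kg glucose challenge 30 min later. Tail-tip blood glucose was read just before and at 30, 60, 90, 120 and 180 min. AUC was calculated from the time–glucose curve; n = 6.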
# [4] = Oral bioavailability in Sprague-Dawley rat at 10 mg/kg; type: ADME, organism-based; settings: in vivo
# Procedure, shortened: (§3)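 Male ICR mice and 7-week-old SD rats received a 3 mg/kg iv bolus or a 10 mg/kg oral gavage dose. Plasma was precipitated with 2 volumes of acetonitrile and analysed by HPLC. Parameters came from noncompartmental analysis.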
# [5] = AUC (0 to t) in female Sprague-Dawley rat at 500 mg/kg, po measured on day 1; type: ADME, organism-based; design: dose 500 mg/kg, route oral; settings: plasma; procedure, shortened: as §1
# MIN6 = experiment: Increase in 11 mM glucose-stimulated insulin secretion in mouse MIN6 cells measured for 1 hr by ELISA; type: functional
# Rattus norvegicus = experiment: Toxicity in Sprague-Dawley rat assessed as multinucleated giant cells in testis at 250 to 1000 mg/kg, po by hematoxylin and eosin staining-based microscopy; type: organism-based; design: dose 250-1000 mg/kg, route oral; settings: in vivo
# Procedure, shortened: (§4)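 Sprague–Dawley rats of both sexes, 5 weeks old at arrival, received daily oral gavage at 0, 250, 500 or 1000 mg/kg/day for 14 days. Vehicle was 0.5% methylcellulose at 10 mL/kg. Toxicokinetics were taken on Day 1 and Day 14. Necropsy was by Day 15. Testis was fixed in modified Davidson's fixative, paraffin-sectioned and H&E-stained, with histopathology on control and high-dose groups only.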
# [6] = Cmax in female Sprague-Dawley rat at 500 mg/kg, po measured on day 14; type: ADME, organism-based; design: dose 500 mg/kg, route oral; settings: in vivo; procedure, shortened: as §1
# [7] = AUC (0 to t) in male Sprague-Dawley rat at 500 mg/kg, po measured on day 14; type: ADME, organism-based; design: dose 500 mg/kg, route oral; settings: plasma; procedure, shortened: as §1
# Canis familiaris = experiment: Toxicity in Beagle dog assessed as testicular effect administered repeated dose level of 1000 mg/kg/day, po administered on days 3, 6 and 8 by hematoxylin and eosin staining-based microscopy; type: organism-based, Canis lupus familiaris; design: route oral; settings: in vivo
# Procedure, shortened: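 Dogs received escalating oral doses of 100, 300 and 1000 mg/kg/day over 8 days (Days 3, 6 and 8 for each dose). Vehicle was 0.5% methylcellulose at 5 mL/kg. Two animals were necropsied at termination, and testes were fixed in modified Davidson's fixative, paraffin-embedded, H&E-stained and examined microscopically.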
# [8] = Mean residence time in Sprague-Dawley rat at 3 mg/kg, iv and 10 mg/kg, po; type: ADME, organism-based; settings: in vivo; procedure, shortened: as §3
# Cytochrome P450 2C9 = Cytochrome P450 2C9 (Homo sapiens, UniProt P11712); experiment: Inhibition of CYP2C9 in human liver microsomes; type: ADME
# Cytochrome P450 2C9, sequence (P11712 whole entry): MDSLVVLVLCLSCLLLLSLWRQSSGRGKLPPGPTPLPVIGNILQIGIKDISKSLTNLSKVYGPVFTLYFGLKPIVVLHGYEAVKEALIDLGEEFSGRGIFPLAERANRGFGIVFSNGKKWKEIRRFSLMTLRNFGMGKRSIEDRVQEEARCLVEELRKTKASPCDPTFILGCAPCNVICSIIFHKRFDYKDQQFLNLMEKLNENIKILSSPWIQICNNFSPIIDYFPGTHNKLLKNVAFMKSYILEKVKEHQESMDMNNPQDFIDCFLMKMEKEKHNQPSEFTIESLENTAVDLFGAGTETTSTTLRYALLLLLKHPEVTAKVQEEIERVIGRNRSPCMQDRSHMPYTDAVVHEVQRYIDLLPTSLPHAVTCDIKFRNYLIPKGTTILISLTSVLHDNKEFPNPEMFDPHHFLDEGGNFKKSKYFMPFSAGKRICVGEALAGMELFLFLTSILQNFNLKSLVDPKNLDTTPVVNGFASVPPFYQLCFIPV
# Procedure, shortened: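 Pooled human liver microsomes at 0.25 mg/mL, each with a CYP-selective substrate and test compound up to 25 µM, preincubated at 37 °C. It is stopped on ice with ice-cold acetonitrile and centrifuged, and the supernatant is analysed by LC–MS/MS.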
# [9] = Tmax in male Sprague-Dawley rat at 500 mg/kg, po measured on day 1; type: ADME, organism-based; design: dose 500 mg/kg, route oral; settings: in vivo; procedure, shortened: as §4
# Salmonella typhimurium [10] = experiment: Cytotoxicity in Salmonella typhimurium TA98 at 1.5 to 5000 ug/plate in presence of S9 fraction; type: organism-based; settings: salmonella enterica subsp. enterica serovar typhimurium
# Procedure, shortened: (§5)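 Ames reverse mutation test by direct plate incorporation in S. typhimurium TA98 and TA100, with or without Aroclor 1254-induced rat liver S9 mix. Compound in DMSO at 1.5–5000 µg/plate, plated in top agar, incubated 37 °C for about 50 h, then revertant colonies counted. Plates were checked for precipitation and cytotoxicity. A positive was a reproducible, dose-related increase in revertants of more than 2-fold.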
# Mus musculus [11] = experiment: Toxicity in C57BL/J6 db/db mouse assessed as effect on serum lipids at 30 to 100 mg/kg, po; settings: in vivo
# Salmonella typhimurium [12] = experiment: Cytotoxicity in Salmonella typhimurium TA98 at 1.5 to 5000 ug/plate in absence of S9 fraction; type: organism-based; settings: salmonella enterica subsp. enterica serovar typhimurium; procedure, shortened: as §5
# Salmonella typhimurium [13] = experiment: Genotoxicity in Salmonella typhimurium TA100 assessed as increase in number of revertants at 1.5 to 5000 ug/plate by Ames test in presence of S9 fraction; type: toxicity, organism-based; settings: salmonella enterica subsp. enterica serovar typhimurium; procedure, shortened: as §5
# [14] = Metabolic stability in dog liver microsomes assessed as compound remaining after 1 hr relative to control; type: ADME, Canis lupus familiaris; settings: read-out: Stability
# Procedure, shortened: (§6)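 Liver microsomes from mouse, dog or human were incubated with compound for 1 h, and the percentage of compound remaining was determined.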
# [15] = AUC (0 to t) in male Sprague-Dawley rat at 250 mg/kg, po measured on day 1; type: ADME, organism-based; design: dose 250 mg/kg, route oral; settings: plasma; procedure, shortened: as §1
# [16] = AUC (0 to t) in female Sprague-Dawley rat at 250 mg/kg, po measured on day 1; type: ADME, organism-based; design: dose 250 mg/kg, route oral; settings: plasma; procedure, shortened: as §1
# [17] = AUC (0 to t) in male Sprague-Dawley rat at 1000 mg/kg, po measured on day 1; type: ADME, organism-based; design: dose 1000 mg/kg, route oral; settings: plasma; procedure, shortened: as §1
# [18] = Tmax in male Sprague-Dawley rat at 250 mg/kg, po measured on day 1; type: ADME, organism-based; design: dose 250 mg/kg, route oral; settings: in vivo; procedure, shortened: as §4
# Salmonella typhimurium [19] = experiment: Genotoxicity in Salmonella typhimurium TA98 assessed as increase in number of revertants at 1.5 to 5000 ug/plate by Ames test in presence of S9 fraction; type: toxicity, organism-based; settings: salmonella enterica subsp. enterica serovar typhimurium; procedure, shortened: as §5
# [20] = Metabolic stability in mouse liver microsomes assessed as compound remaining after 1 hr relative to control; type: ADME; settings: read-out: Stability; procedure, shortened: as §6
# [21] = Cmax in male Sprague-Dawley rat at 1000 mg/kg, po measured on day 1; type: ADME, organism-based; design: dose 1000 mg/kg, route oral; settings: in vivo; procedure, shortened: as §1
# [22] = Apparent permeability of the compound by PAMPA; type: physicochemical
# [23] = Increase in 11 mM glucose-stimulated insulin secretion in Sprague-Dawley rat Pancreatic islet measured for 1 hr by ELISA; type: functional
# Procedure, shortened: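 Islets isolated from male Sprague–Dawley rat pancreas, five per well. Islets were pre-incubated 30 min in HEPES-buffered Krebs–Ringer buffer (pH 7.4) with low glucose, then moved to the same buffer with glucose (11 mM) plus test compound. Static incubation ran at 37 °C in a shaking waterbath under 5% CO₂. Buffer was sampled at 1 h, insulin measured by ELISA, and reported as % increase versus control.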
# [24] = Cmax in Sprague-Dawley rat at 3 mg/kg, iv and 10 mg/kg, po; type: ADME, organism-based; settings: in vivo; procedure, shortened: as §2
compound,measurement,setting,value
COCCOCn1ccc(NC(=O)c2cc(Oc3ccc(S(C)(=O)=O)cc3)cc(-c3ncccc3C)c2)n1,AUC(0-t),[1],16900 ng·h/mL
same,half-life,[2],1.4 h
same,Activity,Mus musculus [3],32.3%
same,bioavailability,[4],22%
same,AUC(0-t),[5],19800 ng·h/mL
same,fold change (FC),MIN6,9
same,Activity,Rattus norvegicus,Non-toxic
same,Cmax,[6],3920 ng/mL
same,AUC(0-t),[7],13600 ng·h/mL
same,Activity,Canis familiaris,Non-toxic
same,MRT,[8],0.37 h
same,IC50,Cytochrome P450 2C9,5.2 µM
same,Tmax,[9],3.7 h
same,Activity,Salmonella typhimurium [10],Non-toxic
same,Activity,Mus musculus [11],Non-toxic
same,Activity,Salmonella typhimurium [12],Non-toxic
same,Activity,Salmonella typhimurium [13],Non-toxic
same,remaining at 1 h,[14],> 60%
same,AUC(0-t),[15],13100 ng·h/mL
same,AUC(0-t),[16],13700 ng·h/mL
same,AUC(0-t),[17],35400 ng·h/mL
same,Tmax,[18],2.7 h
same,Activity,Salmonella typhimurium [19],Non-toxic
same,remaining at 1 h,[20],> 60%
same,Cmax,[21],4250 ng/mL
same,Papp,[22],2.62 ×10⁻⁶ cm/s
same,fold change (FC),[23],3
same,Cmax,[24],3700 ng/mL
